Screens deposited in PubChem BioAssay by several laboratories.
NPY-Y1 PAM-ag = NPY-Y1 receptor potentiators or agonists, primary screen, cell-based. Neuropeptide Y receptor type 1 (Homo sapiens), P25929. NPY-Y1 expressing cells, potentiator/agonist activation. activation, % at 3.6 µM. 220,000 tested, 0.37% active. AID 1304, 2008; in the data active means activation above about 33%, passing the limit was not always enough;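 further: cells stimulated with NPY at EC10 then isoproterenol at EC100; 0% = low agonist plus stimulus and 100% = saturating agonist plus stimulus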
Furin inhibitor = human furin inhibitors, primary screen, biochemical, fluorescence intensity | 220,000 tested, 0.061% active | P09958 | AID 463115, 2010 | inhibition, % at 20 µM or 30 µM | purified furin, fluorogenic substrate cleavage; in the data active means inhibition above about 25%
NPY-Y2 PAM-ag = NPY-Y2 potentiators or agonists, primary screen, cell-based. Neuropeptide Y receptor type 2 (Homo sapiens), P49146. cells expressing NPY-Y2, potentiator/agonist read-out. activation, % at 3.6 µM. 220,000 tested, 0.45% active. AID 1359, 2008; in the data active means activation above about 27%;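 further: cells stimulated with NPY near EC25 plus isoproterenol at EC100; 0% = vehicle plus submaximal agonist and 100% = vehicle plus saturating agonist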
NPY-Y2 antag = NPY-Y2 receptor antagonists, primary screen, cell-based; AID 793, 2007; 140,000 tested, 0.99% active; NPY-Y2 expressing cells, antagonist mode; inhibition, % at 2.7 µM; in the data active means inhibition above about 17%;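 further: 0% = vehicle with agonist challenge and 100% = reference antagonist with challenge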
NPY-Y1 antag = NPY-Y1 receptor antagonists, primary screen, cell-based; Neuropeptide Y receptor type 1 (Homo sapiens), P25929; HEK293-CNG Y1 cells, membrane potential fluorescence; NPY at EC95, then isoproterenol; inhibition, % at 3.6 µM; 200,000 tested, 1% active; AID 1040, 2008;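 active means inhibition above the campaign mean inhibition of all tested compounds plus 3 SD, cut at about 20% in these data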;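 further: 0% = DMSO wells given NPY plus isoproterenol and 100% = isoproterenol alone without NPY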
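Material: HEK293 Y1/CNG channel cell line | Also added: NPY (25 nM), isoproterenol (1 µM), Ro 20-1724 (25 µM) | Compound: One concentration, 3.6 µM, in 0.4% DMSO | Schedule: 3 h dye uptake, 1 h room-temperature compound, 45 min post-isoproterenol | Signal: Membrane-potential fluorescent dye readout | Read-out: % inhibition of NPY effect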
KCC2 mod = KCC2 cotransporter modulators, thallium flux, primary screen, cell-based, HEK293 KCC2, FluoZin-2 fluorescence, MLSMR. KCC2 cells, thallium flux FluoZin-2 fluorescence. Solute carrier family 12 member 5 (Homo sapiens), Q9H2X9. B-score of Tl+ flux slope (higher = more flux/activation; lower = inhibition) at 10 µM. 190,000 tested, 2.2% active. AID 1456, 2008;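 active means thallium flux slope and its plate-corrected score both differing from the plate sample mean at a set confidence after two filtering rounds, in either direction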;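 further: slope of fluorescence scaled to starting intensity during 10 to 20 s after thallium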
Starred values were filed as active, the others as inactive; i = inactive; . = not tested or not shown. Only some compounds are listed: those with a hit (about 3.7% of all), similar ones and a draw of the others.

SMILES	NPY-Y1 PAM-ag	Furin inhibitor	NPY-Y2 PAM-ag	NPY-Y2 antag	NPY-Y1 antag	KCC2 mod
CCCN(c1ccc(C(C)C)cc1)S(=O)(=O)c1c(C)noc1C	0	-15	-5	28*	22*	-4.1
CCOC(=O)Cc1csc(NC(=S)NC(=O)c2ccccc2C)n1	-11	-7	-16	8	-4	29*
O=C(NNC(=S)NC1CCCCC1)c1ccccc1O	-10	-27	6	.	3	-0.83
Cc1ccc(Cl)cc1NC(=O)COC(=O)c1ccccc1O	-11	-19	-2	.	.	.
CSc1ccc(/C=C(/Sc2nnc(-c3ccccc3)o2)C(=O)O)cc1	1	-27	-1	.	5	-2.7
CCOC(=O)C1CCCN(C(=O)c2cnn3c(C(F)(F)F)cc(-c4ccccc4)nc23)C1 (configuration not stated)	-53	-23	-24	19*	22*	-0.23
Cn1cc(C(=O)N2CCc3ccccc32)cn1	5	-8	6	-2	-3	-0.43
CCOC(=O)c1c(NC(=O)CSc2nc3ccccc3c(=O)n2-c2ccccc2)sc(C(C)=O)c1C	2	-17	3	2	0	0.92
Cc1[nH]n(-c2cccc3ccccc23)c(=O)c1/C=N/c1sc2c(c1C#N)CCC2	-12	-2	3	0	0	26*
CC(C)OC(=O)c1c2nc3ccccc3nc2n2c1[nH]c(=O)c1ccccc12	12	1	-1	3	-5	125*
CN(c1cccc(Cl)c1)S(=O)(=O)c1cccc(C(=O)Nc2nc3ccccc3[nH]2)c1	-64	-12	-10	27*	30*	0.12
Cc1ccc(C(c2nnnn2CCc2ccccc2)N2CCC(C)CC2)cc1 (configuration not stated)	-6	-25	9	10	2	-1.2
CCCc1nc2ccccc2c(C(=O)OC(C)C(=O)NCc2ccc3c(c2)OCO3)c1CC (configuration not stated)	-26	-36	-2	19*	25*	-0.54
S=C(Nc1ccc(Cl)cc1Cl)Nc1ccccc1Oc1ccccc1	4	-23	0	3	3	25*
Cc1cccc(OCc2n[nH]c(=S)n2-c2ccccc2)c1	-8	-22	-10	.	8	0.088
Cc1ccccc1/C=c1\s/c(=C\C(=O)C(C)(C)C)[nH]c1=O	-7	-17	-21	24*	22*	10*
CCCCONc1ncnc2nonc12	7	-4	1	3	4	-0.0099
CCC(C)NC(=O)CCC(=O)Nc1ccc2nc(N3CCOCC3)cc(C)c2c1 (configuration not stated)	84*	-12	93*	5	-19	.
O=C(NC1CCCCC1)N(Cc1ccccc1)Cc1ccco1	-5	-7	0	12	16	.
COc1ccc(N2CCc3c(C)nc4c(OC)cc(OC)cc4c32)c(OC)c1	-15	-4	-10	25*	44*	-0.8
FC(F)(F)c1nc(=S)c2ccccc2[nH]1	-1	-20	-2	.	3	32*
CCn1c(CCNC(=O)c2cccs2)nnc1SCC(=O)Nc1cccc(Cl)c1	-2	-20	1	1	0	-1.8
COc1cc([N+](=O)[O-])ccc1NC(=O)CSc1nnc(C)c(C)n1	-3	0	3	.	3	-1.1
COCCNC(=O)/C(C#N)=C/c1ccc(C)o1	18	-10	-2	.	2	0.033
NS(=O)(=O)c1ccc(CCNS(=O)(=O)c2cccc(C(=O)O)c2)cc1	-4	-11	0	.	.	0.75
SMILES	NPY-Y1 PAM-ag	Furin inhibitor	NPY-Y2 PAM-ag	NPY-Y2 antag	NPY-Y1 antag	KCC2 mod
Oc1[nH]c2ccccc2c1N=Nc1ccccc1	4	-14	5	.	.	-2.3
Cc1cc(C)c(C#N)c(Oc2ccccc2Br)n1	8	-31	6	.	5	-2.7
CC(C)(C)C1CCC(=NNC(=O)C(=O)NC2CCCCC2)CC1 (configuration not stated)	-7	-21	2	2	2	1.1
CCCCCCCC(=O)NNC(=O)c1c(O)c2ccccc2n(CCC)c1=O	-5	-12	-3	.	0	.
Cc1ccc(C2(c3ccc(C)cc3)CC2C(=O)Nc2ccc([N+](=O)[O-])cc2O)cc1 (configuration not stated)	12	-19	45*	-3	-5	0.017
COc1ccc(NC(=S)N2CCNC(=O)C2CC(=O)Nc2cccc(Cl)c2C)cc1 (configuration not stated)	9	-4	16	1	15	0.92
Cc1cccc(C(=O)NC(=S)Nc2ccccc2C(F)(F)F)c1	-4	-17	-9	3	8	19*
COc1ccc(C(CC(=O)Nc2cc([N+](=O)[O-])ccc2OC)c2ccccc2)cc1 (configuration not stated)	-17	-18	-7	9	5	-0.88
CCOC(=O)c1ccccc1NC(=O)N[C@@H](C)C(=O)OC	1	-15	-3	0	4	-3.4*
O=C(O)C1CC1c1ccc(Br)cc1 (configuration not stated)	-42	-23	-35	15	31*	1.5
CCCOc1cccc(C(=O)NC(=S)Nc2cccc(C(F)(F)F)c2)c1	-8	-16	-16	6	12	11*
C=CCc1ccccc1OCC(O)CN1CCN(c2ccccc2OC)CC1 (configuration not stated)	112*	-27	102*	4	-15	-1.5
Cc1ccc(OCc2nc(C#N)c(N3CCN(Cc4ccccc4)CC3)o2)cc1	-34	-22	-34	41*	23*	.
Cc1csc2nc(CSc3nc4ccccc4o3)c(Br)n12	-17	-14	-20	11	23*	-2.3
O=C(c1ccc(F)cc1)c1ccc(N2CCCC2)cc1	-6	-13	-8	3	21*	-0.23
CC1SC(C)C(=O)N(CC(=O)Nc2ccc([N+](=O)[O-])cc2)C1=O (configuration not stated)	-11	-16	-2	.	-2	0.46
Cn1c(=O)c2c(nc(NCCCN3CCOCC3)n2Cc2ccc(Cl)c(Cl)c2)n(C)c1=O	-41	-22	-15	23*	20*	1.1
CNC(=O)c1cc2c(=O)n3cccc(C)c3nc2n(C(C)C)c1=N	-1	-27	9	3	-2	.
CC(=O)N1CC(=O)N=C1SCC(=O)Nc1nc(-c2ccccc2)c(-c2ccccc2)s1	13	-19	13	-1	-4	-0.36
Cc1ccnc(NC(=O)CCC2CCCCC2)c1	-8	-32	-10	20*	23*	.
CCNC(=S)N/N=C/c1c(Cl)cccc1Cl	-30	-13	-15	7	7	9.3*
